Data published in the M2OR odorant receptor database.

Key:
Settings in all cases: stereoisomer not certain
[1] = target: T1, OR10G2 (Homo sapiens) (UniProt Q8NGC3)
T1 sequence (whole entry): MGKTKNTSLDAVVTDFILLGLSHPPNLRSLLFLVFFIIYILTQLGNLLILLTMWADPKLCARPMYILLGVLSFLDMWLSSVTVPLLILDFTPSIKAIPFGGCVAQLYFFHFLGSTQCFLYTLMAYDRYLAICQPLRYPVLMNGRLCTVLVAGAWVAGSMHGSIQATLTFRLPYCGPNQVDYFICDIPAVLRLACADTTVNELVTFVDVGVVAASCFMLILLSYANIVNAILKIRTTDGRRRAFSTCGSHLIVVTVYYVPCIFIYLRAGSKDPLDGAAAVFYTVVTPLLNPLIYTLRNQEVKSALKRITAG
In short: (§1)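 Whether a receptor–molecule pair is responsive (active) rests on the original authors' judgment that its measured signal was statistically different from baseline. Pairs without that judgment are non-responsive (inactive). Sources used varied assay methods, commonly transient luciferase assays in mammalian cell lines.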

[2] = target: T2, OR10G3 (Homo sapiens) (UniProt Q8NGC4)
T2 sequence (whole entry): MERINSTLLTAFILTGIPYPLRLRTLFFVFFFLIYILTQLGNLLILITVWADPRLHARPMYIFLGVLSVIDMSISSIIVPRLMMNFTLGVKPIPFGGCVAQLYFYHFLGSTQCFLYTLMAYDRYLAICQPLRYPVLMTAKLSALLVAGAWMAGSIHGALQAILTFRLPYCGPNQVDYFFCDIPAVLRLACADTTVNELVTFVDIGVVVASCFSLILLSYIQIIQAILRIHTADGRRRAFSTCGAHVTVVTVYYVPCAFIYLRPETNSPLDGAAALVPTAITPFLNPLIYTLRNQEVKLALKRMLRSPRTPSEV
In short: as §1

[3] = target: T3, OR10G4 (Homo sapiens) (UniProt Q8NGN3)
T3 sequence (whole entry): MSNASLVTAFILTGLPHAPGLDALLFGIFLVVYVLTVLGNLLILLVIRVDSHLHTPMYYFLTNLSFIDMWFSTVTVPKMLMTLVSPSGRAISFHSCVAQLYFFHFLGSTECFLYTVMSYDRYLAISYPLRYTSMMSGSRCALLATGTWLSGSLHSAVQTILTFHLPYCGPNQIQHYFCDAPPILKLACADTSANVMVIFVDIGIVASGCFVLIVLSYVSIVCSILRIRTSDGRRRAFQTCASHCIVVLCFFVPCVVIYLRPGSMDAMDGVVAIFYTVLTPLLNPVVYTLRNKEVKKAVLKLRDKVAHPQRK
In short: as §1

[4] = target: T4, OR10G6 (Homo sapiens) (UniProt Q8NH81)
T4 sequence (whole entry): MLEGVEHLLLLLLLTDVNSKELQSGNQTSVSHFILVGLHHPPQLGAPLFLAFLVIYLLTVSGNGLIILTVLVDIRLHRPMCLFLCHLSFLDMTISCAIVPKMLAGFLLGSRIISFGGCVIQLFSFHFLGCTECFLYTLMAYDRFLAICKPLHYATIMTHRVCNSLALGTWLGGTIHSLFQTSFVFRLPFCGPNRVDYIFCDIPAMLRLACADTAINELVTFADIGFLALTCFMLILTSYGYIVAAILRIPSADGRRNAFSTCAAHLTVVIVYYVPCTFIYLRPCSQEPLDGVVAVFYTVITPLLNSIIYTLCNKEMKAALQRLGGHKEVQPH
In short: as §1

[5] = target: T5, OR10G7 (Homo sapiens) (UniProt Q8NGN6)
T5 sequence (whole entry): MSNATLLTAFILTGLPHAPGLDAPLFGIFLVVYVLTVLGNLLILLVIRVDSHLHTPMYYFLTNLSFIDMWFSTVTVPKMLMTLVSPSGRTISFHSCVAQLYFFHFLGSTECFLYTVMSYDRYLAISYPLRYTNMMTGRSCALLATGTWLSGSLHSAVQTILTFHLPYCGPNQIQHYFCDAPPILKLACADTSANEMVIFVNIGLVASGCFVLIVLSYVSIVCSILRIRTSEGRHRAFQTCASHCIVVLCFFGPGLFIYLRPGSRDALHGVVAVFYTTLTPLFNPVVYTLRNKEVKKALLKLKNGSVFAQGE
In short: as §1

[6] = target: T6, OR10G8 (Homo sapiens) (UniProt Q8NGN5)
T6 sequence (whole entry): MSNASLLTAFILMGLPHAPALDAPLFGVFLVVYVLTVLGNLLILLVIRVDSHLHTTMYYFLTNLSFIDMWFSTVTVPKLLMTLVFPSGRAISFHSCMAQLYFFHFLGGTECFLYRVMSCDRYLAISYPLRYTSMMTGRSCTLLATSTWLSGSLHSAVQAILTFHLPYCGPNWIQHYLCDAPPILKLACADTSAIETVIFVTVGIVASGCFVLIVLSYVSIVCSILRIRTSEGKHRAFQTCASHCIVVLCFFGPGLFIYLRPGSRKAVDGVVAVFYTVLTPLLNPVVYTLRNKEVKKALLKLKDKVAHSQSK
In short: as §1

[7] = target: T7, OR10G9 (Homo sapiens) (UniProt Q8NGN4)
T7 sequence (whole entry): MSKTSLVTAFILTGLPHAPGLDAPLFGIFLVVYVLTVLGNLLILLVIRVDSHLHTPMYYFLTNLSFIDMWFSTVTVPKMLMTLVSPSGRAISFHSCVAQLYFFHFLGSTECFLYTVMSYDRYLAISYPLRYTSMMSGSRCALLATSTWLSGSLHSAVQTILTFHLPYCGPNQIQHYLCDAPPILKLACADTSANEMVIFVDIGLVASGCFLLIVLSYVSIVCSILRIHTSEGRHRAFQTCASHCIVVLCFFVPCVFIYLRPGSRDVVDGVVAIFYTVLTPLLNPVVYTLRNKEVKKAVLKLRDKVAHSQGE
In short: as §1

[8] = target: T8, OR10H1 (Homo sapiens) (UniProt Q9Y4A9)
T8 sequence (whole entry): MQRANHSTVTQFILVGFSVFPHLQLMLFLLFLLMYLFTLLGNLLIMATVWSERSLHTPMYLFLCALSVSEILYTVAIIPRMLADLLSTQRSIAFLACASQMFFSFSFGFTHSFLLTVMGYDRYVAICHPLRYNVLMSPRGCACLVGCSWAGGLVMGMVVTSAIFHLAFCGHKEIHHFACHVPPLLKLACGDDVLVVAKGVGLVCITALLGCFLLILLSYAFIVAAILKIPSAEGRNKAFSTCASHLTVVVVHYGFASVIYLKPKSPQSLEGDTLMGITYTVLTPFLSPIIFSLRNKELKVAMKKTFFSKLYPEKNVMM
In short: as §1

[9] = target: T9, OR10H2 (Homo sapiens) (UniProt O60403)
T9 sequence (whole entry): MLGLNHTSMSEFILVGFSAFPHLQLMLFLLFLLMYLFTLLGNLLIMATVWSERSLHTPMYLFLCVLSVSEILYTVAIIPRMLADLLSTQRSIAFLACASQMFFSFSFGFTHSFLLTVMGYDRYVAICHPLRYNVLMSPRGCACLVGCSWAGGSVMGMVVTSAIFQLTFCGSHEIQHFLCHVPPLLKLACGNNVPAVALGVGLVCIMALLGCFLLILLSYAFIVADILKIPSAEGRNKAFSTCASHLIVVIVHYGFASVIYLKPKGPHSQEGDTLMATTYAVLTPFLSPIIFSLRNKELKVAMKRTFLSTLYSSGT
In short: as §1

[10] = target: T10, OR10H3 (Homo sapiens) (UniProt O60404)
T10 sequence (whole entry): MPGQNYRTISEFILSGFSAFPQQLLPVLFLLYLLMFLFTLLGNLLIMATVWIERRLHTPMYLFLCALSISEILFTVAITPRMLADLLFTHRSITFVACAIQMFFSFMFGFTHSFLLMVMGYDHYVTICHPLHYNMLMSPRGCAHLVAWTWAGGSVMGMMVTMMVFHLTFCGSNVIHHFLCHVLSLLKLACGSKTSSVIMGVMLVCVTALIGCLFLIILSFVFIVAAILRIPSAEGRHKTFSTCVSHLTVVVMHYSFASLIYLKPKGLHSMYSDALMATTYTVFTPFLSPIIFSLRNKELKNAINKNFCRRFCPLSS
In short: as §1

[11] = target: T11, OR10H4 (Homo sapiens) (UniProt Q8NGA5)
T11 sequence (whole entry): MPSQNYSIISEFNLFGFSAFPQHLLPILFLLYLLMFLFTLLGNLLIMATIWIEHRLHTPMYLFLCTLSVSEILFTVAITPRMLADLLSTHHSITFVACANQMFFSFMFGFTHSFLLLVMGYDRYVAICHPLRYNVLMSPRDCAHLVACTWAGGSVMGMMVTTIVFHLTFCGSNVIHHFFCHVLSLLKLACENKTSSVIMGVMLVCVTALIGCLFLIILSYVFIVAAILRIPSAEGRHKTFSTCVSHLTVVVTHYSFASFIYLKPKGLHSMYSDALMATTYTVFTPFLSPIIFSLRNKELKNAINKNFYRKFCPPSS
In short: as §1

[12] = target: T12, OR10H5 (Homo sapiens) (UniProt Q8NGA6)
T12 sequence (whole entry): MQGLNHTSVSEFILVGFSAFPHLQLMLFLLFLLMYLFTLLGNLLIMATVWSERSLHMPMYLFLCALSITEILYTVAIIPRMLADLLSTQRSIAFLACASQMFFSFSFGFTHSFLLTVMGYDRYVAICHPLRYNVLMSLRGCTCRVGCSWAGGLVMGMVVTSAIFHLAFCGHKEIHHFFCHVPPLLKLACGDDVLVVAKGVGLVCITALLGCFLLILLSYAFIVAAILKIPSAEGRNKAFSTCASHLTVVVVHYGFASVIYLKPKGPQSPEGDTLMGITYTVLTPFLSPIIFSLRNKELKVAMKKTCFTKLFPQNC
In short: as §1

[13] = target: T13, OR10J1 (Homo sapiens) (UniProt P30954)
T13 sequence (whole entry): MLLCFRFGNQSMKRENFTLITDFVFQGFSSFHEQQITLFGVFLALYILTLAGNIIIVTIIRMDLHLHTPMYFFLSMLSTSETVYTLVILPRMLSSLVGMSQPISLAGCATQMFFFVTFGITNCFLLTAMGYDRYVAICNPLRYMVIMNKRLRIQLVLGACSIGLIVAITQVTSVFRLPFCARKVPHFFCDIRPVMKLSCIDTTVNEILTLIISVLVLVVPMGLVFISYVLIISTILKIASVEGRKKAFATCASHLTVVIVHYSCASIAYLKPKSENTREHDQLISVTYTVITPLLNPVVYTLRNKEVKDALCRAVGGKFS
In short: as §1

[14] = target: T14, OR10J3 (Homo sapiens) (UniProt Q5JRS4)
T14 sequence (whole entry): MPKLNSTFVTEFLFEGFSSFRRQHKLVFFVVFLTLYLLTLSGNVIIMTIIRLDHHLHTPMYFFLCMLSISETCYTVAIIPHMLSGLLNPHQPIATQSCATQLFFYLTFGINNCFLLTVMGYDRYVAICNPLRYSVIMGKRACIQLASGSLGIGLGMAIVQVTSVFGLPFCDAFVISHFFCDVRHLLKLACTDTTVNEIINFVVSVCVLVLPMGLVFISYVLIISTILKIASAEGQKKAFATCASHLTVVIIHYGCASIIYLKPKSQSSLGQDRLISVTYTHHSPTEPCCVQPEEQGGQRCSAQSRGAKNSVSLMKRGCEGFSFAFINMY
In short: as §1

[15] = target: T15, OR10J5 (Homo sapiens) (UniProt Q8NHC4)
T15 sequence (whole entry): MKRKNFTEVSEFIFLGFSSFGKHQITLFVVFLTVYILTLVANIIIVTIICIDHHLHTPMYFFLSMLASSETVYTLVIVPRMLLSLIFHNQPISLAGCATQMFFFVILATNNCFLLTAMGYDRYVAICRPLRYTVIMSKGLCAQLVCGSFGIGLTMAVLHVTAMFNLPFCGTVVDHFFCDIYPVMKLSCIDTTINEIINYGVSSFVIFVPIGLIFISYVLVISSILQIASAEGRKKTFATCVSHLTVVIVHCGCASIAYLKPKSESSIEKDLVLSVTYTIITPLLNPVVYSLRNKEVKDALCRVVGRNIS
In short: as §1

[16] = target: T16, OR10K1 (Homo sapiens) (UniProt Q8NGX5)
T16 sequence (whole entry): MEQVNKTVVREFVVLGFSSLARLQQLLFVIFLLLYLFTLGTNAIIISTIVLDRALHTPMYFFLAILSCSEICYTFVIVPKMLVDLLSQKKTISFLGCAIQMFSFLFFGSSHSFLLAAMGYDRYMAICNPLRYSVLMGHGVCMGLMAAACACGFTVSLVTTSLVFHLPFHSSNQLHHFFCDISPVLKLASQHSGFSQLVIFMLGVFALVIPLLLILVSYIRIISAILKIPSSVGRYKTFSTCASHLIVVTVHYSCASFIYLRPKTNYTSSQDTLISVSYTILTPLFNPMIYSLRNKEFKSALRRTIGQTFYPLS
In short: as §1

[17] = target: T17, OR10P1 (Homo sapiens) (UniProt Q8NGE3)
T17 sequence (whole entry): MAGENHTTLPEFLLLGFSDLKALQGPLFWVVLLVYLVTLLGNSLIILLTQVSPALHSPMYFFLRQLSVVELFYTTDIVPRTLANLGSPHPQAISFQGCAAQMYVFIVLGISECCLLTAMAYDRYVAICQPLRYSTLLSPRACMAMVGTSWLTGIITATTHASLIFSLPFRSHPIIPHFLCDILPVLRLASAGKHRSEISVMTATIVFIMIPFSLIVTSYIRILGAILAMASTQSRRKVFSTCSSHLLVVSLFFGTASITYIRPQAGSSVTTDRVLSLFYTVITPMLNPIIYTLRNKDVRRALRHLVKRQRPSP
In short: as §1

[18] = target: T18, OR10Q1 (Homo sapiens) (UniProt Q8NGQ4)
T18 sequence (whole entry): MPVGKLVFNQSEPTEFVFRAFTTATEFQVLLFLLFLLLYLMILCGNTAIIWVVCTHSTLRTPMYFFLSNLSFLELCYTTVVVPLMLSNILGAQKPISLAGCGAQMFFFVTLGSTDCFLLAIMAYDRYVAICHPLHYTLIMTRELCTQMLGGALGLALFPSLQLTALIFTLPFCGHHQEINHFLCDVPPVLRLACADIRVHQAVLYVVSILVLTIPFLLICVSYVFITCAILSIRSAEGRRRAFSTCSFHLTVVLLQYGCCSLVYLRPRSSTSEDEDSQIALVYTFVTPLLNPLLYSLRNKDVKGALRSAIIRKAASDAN
In short: as §1

Measured: odorant receptor agonist call;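 further: active if original authors judged signal statistically different from baseline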

CC1=NC(C)C(C)S1 (configuration not stated)
inactive: all assays above

CC1=C(O)C(=O)C(C)O1 (configuration not stated)
inactive: all assays above

CC12CCC(CC1=O)C2(C)C (configuration not stated)
inactive: [15]
